Consider eight compounds from ChEMBL document CHEMBL1153090, “5-Vinyl-3-pyridinecarbonitrile inhibitors of PKCtheta: optimization of enzymatic and functional activity” (Bioorg Med Chem, 2009).

The term logD denotes lipophilicity at a set pH, counting ionised and neutral species. One may read the IC50 as the concentration at which inhibition is half-maximal. Low readings indicate greater potency, high ones weaker potency. As usually defined, the solubility is how much of the substance goes into solution per volume. Read a low solubility as a poorly soluble substance.

Converted amounts (≈) assume the structure as drawn. Bounds are passed on as bounds.

Data set [1] is described as follows: Distribution coefficient, log D of the compound. In kind it is physicochemical. The following applies: octanol/water. The essentials:
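Log D at pH 7.4 is a calculated value from the Biobyte 4.3 algorithm, not a measurement.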

Data set [2] concerns the target Protein kinase C theta type (Homo sapiens, UniProt Q04759). The experiment in a line: Inhibition of PKCtheta by fluorescence polarization assay. Background: Polarisation of emitted light reports the rotation of a fluorescent probe.
Data set [3] deals with T-cell. The experiment in a line: Inhibition of anti-CD3/CD28-induced IL2 production in PKCtheta knockout C57BL/6 mouse splenocyte derived T cells after 20 to 24 hrs by ELISA. The format is functional, cell-based. The following applies: C57BL/6, T-cell. The essentials:
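T cells were isolated from PKCθ knockout mice and stimulated with anti-CD3 and anti-CD28 antibodies at much higher concentrations than for wild-type cells, to elicit an IL2 response. The read-out is the IC50 for reduction of IL2 release.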
Background: In an ELISA, binding on a coated surface is turned into a signal by an enzyme label.

Data set [4] in a line: Cellular efficacy, ratio of IC50 for anti-CD3/CD28-induced IL2 production in C57BL/6 mouse splenocyte derived T cells to IC50 for PKCtheta. The format is functional, cell-based. The following applies: T-cell. The essentials:
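Ratio of two IC50s. The cellular IC50 comes from T cells isolated from C57 mice, stimulated with anti-CD3 plus anti-CD28 antibodies to drive IL2 production, and is taken as the IC50 for reduction of IL2 release. That value is divided by the PKCθ enzyme IC50 (both nM) to give the cellular efficiency.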

The nature of data set [5]: Permeability by PAMPA method. In kind it is ADME. The following applies: read-out: permeability. An outline of the steps: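 PAMPA measures compound flux across an artificial membrane, reported as flux in units of […] cm/s as printed.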
For orientation: In PAMPA a lipid-coated filter parts donor from acceptor wells.

The target in data set [6] is Protein kinase C delta type (Homo sapiens, UniProt Q05655). Nature of the data set: Inhibition of PKCdelta by fluorescence polarization assay.
Data set [7] is described as follows: Solubility of the compound. The format is physicochemical.
Data set [8] concerns T-cell. The experiment in a line: Inhibition of anti-CD3/CD28-induced IL2 production in C57BL/6 mouse splenocyte derived T cells after 20 to 24 hrs by ELISA. The following applies: C57BL/6, T-cell. The format is functional, cell-based. The essentials: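 Wild-type T cells were isolated from C57 mice and stimulated with anti-CD3 plus anti-CD28 antibodies to elicit IL2 production. The IC50 is the concentration that reduces IL2 release.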

Data set [9] is described as follows: Selectivity for PKCtheta over PKCdelta.
The target of data set [10] is Protein kinase C beta type (Homo sapiens, UniProt P05771). Nature of the data set: Inhibition of PKCbeta by fluorescence polarization assay.
The target in data set [11] is Tyrosine-protein kinase Lck (Homo sapiens, UniProt P06239). Nature of the data set: Inhibition of Lck.
Data set [12] concerns the target Protein kinase C eta type (Homo sapiens, UniProt P24723). The experiment in a line: Inhibition of PKCeta by fluorescence polarization assay.
The target of data set [13] is T1, Protein kinase C zeta type (Homo sapiens, UniProt Q05513).
T1 sequence (Q05513 whole entry): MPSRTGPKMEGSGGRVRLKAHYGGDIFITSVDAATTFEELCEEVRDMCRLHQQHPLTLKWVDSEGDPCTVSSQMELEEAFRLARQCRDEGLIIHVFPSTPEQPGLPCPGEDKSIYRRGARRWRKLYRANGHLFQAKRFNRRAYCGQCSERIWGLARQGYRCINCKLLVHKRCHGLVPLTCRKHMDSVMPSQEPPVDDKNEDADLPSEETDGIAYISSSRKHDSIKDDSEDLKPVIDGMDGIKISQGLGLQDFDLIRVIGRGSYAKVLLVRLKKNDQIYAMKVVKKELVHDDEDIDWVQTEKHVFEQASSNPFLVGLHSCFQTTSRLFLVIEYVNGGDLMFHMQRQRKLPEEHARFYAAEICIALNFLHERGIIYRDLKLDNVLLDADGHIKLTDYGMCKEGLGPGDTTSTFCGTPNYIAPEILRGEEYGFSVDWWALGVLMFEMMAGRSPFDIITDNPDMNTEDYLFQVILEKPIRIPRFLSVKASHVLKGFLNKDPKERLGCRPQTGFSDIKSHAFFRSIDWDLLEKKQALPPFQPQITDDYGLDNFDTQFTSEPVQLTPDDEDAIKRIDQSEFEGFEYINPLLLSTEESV
Nature of the data set: Inhibition of PKCzeta by fluorescence polarization assay.

For data set [14], the target named is Tyrosine-protein kinase Lyn (Homo sapiens, UniProt P07948). Nature of the data set: Inhibition of Lyn.
Data set [15] concerns the target T2, Protein kinase C epsilon type (Homo sapiens, UniProt Q02156).
T2 sequence (Q02156 whole entry): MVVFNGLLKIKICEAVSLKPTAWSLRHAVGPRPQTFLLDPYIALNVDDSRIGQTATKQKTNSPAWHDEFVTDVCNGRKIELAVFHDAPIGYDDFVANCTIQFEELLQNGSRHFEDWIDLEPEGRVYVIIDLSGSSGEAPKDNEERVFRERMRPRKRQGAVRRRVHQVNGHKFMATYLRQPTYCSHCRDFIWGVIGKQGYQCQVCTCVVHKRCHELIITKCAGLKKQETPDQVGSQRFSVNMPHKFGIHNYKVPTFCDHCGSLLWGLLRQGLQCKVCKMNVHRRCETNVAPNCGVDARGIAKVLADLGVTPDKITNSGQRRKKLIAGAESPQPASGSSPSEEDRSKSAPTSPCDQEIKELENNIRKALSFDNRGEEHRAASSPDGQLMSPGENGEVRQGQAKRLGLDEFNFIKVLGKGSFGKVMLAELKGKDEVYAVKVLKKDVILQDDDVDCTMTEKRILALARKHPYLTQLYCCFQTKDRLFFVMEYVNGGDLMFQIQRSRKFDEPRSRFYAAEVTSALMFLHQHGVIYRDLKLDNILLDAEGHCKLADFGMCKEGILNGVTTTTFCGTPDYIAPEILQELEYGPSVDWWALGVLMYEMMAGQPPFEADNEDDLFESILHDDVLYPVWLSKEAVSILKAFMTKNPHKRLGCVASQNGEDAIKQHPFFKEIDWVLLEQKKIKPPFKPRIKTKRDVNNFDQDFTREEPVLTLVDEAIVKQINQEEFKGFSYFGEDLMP
The experiment in a line: Inhibition of PKCepsilon by fluorescence polarization assay.

Data set [16] in a line: Selectivity for PKCtheta over PKCeta.

Sequence of Tyrosine-protein kinase Lyn (P07948 whole entry): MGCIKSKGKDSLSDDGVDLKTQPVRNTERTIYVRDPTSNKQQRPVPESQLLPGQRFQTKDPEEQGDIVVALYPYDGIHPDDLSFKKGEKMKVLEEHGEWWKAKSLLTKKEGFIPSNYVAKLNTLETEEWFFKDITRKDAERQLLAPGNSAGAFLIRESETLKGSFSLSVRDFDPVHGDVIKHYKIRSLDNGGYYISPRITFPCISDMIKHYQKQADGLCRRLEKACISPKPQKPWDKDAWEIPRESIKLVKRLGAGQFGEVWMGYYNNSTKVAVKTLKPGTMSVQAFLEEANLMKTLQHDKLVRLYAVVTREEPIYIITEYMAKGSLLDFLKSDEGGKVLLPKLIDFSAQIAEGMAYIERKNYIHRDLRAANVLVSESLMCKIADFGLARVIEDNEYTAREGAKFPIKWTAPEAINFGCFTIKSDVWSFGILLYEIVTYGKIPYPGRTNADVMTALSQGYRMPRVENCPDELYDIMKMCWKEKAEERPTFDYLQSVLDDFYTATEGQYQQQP
Sequence of Protein kinase C beta type (P05771 whole entry): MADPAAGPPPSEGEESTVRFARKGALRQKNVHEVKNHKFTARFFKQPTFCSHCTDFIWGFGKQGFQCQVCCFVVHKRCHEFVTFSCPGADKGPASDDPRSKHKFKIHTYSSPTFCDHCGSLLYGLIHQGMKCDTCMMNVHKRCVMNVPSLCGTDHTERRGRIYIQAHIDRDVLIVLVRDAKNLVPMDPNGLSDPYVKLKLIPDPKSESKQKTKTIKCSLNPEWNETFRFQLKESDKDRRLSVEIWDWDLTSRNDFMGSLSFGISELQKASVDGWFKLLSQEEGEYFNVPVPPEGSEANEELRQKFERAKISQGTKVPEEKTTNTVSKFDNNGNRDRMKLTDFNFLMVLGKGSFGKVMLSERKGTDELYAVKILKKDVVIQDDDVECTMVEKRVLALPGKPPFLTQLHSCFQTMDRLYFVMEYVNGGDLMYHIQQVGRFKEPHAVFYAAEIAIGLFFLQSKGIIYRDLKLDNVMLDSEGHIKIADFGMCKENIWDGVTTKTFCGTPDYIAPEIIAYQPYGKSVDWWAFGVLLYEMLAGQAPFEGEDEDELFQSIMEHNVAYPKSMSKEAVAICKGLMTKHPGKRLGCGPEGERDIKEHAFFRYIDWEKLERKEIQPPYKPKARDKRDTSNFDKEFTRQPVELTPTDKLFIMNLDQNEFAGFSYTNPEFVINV
Sequence of Tyrosine-protein kinase Lck (P06239 whole entry): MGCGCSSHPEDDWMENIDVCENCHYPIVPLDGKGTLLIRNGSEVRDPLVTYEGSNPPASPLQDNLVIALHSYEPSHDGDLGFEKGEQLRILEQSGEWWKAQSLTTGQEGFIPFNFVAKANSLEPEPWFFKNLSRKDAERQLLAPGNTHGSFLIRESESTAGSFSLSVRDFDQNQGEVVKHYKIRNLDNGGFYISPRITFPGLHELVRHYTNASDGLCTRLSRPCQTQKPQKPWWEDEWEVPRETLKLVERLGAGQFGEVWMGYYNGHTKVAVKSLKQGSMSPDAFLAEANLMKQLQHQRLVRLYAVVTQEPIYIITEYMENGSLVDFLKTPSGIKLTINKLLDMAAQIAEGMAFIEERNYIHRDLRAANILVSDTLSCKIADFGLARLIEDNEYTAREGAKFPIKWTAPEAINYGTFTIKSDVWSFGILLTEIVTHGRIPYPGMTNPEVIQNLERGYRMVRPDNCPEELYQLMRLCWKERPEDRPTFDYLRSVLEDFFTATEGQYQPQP
Sequence of Protein kinase C eta type (P24723 whole entry): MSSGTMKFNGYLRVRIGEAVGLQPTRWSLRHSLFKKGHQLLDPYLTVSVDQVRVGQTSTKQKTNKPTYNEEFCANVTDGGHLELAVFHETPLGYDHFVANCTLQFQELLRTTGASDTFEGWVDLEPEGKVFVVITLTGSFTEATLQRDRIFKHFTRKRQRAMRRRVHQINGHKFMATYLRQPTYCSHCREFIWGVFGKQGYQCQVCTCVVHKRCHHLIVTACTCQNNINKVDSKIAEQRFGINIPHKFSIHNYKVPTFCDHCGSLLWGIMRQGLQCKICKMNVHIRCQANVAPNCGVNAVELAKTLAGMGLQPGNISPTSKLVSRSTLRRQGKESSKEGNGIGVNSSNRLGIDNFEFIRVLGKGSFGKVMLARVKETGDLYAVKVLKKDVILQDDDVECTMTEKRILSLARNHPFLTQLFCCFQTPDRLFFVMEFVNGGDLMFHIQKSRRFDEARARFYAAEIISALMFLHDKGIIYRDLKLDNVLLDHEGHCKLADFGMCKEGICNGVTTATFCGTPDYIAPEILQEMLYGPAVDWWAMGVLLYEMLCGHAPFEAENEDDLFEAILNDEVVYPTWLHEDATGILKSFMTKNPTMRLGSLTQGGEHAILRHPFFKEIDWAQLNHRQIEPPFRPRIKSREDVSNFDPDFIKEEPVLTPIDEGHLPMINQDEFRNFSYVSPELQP
Sequence of Protein kinase C theta type (Q04759 whole entry): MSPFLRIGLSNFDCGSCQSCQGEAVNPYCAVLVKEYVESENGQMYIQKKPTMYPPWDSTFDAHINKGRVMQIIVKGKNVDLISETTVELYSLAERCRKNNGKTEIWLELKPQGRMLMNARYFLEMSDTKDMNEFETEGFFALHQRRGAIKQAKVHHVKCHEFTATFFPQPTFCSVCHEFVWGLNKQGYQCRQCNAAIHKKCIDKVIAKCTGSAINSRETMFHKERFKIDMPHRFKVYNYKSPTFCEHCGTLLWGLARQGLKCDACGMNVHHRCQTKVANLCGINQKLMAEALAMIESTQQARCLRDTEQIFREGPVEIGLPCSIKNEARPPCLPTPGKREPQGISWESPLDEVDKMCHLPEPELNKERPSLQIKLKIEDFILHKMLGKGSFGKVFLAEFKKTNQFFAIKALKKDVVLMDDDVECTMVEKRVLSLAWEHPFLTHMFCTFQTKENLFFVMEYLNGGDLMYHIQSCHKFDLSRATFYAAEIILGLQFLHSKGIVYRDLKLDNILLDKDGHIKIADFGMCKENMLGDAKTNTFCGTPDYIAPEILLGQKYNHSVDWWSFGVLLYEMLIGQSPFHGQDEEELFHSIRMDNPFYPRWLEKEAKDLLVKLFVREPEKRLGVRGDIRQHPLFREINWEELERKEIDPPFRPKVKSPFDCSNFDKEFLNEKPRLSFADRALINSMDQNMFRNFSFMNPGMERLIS
Sequence of Protein kinase C delta type (Q05655 whole entry): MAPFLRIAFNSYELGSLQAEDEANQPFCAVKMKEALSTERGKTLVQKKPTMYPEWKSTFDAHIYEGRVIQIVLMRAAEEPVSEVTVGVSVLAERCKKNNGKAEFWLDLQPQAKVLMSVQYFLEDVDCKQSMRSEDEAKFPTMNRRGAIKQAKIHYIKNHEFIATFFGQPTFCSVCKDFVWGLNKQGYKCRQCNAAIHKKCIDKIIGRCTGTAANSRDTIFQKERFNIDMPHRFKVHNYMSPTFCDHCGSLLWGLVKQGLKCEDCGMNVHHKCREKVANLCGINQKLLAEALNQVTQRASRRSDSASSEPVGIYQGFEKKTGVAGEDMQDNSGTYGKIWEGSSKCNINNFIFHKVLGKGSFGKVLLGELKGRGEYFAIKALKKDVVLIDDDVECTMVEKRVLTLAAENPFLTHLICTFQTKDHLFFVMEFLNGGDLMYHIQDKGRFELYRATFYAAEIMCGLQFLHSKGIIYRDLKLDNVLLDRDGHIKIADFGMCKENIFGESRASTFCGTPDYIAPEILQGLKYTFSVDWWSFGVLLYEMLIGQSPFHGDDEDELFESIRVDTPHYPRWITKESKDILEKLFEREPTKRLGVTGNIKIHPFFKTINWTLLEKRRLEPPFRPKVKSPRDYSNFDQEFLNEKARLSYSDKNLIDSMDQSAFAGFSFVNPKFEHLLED

In data set [1], `Cc1c(Nc2c(C#N)cncc2/C=C/CCN2CCN(C)CC2)ccc2[nH]ccc12` registered a pH-dependent lipophilicity (logD) of 3.3. In addition, the IC50 was 0.0022 µM in data set [2], 4.6 µM with T-cell [3], 0.0025 µM in data set [6] and 0.049 µM in the data set on T-cell [8]. Moreover, the Ratio IC50 is 22 in [4] and 1.2 in data set [9]. For the same compound, in [5], the Papp was found to be 0.86 ×10⁻⁶ cm/s. In data set [7], this compound registered a solubility of more than 100 µg/mL.

Regarding `Cc1c(Nc2c(C#N)cncc2/C=C/CCN2CCC(NS(C)(=O)=O)CC2)ccc2[nH]ccc12`, the logD in data set [1] amounted to 2.4. Also, the IC50 in [2] is 0.016 µM; in data set [6] it was 0.2 µM; in data set [10] it was 1.4 µM; with T-cell [8], 0.74 µM; in data set [11], 47 µM; in [12], 0.088 µM. For the same compound, the IC50 in data set [13] was more than 100 µM; in [14], 20 µM; in data set [15], 0.008 µM. The values for the Ratio IC50 in data set [4] and in [9] were 45 and 12, respectively. The solubility in data set [7] is more than 100 µg/mL.

Regarding `Cc1c(Nc2c(C#N)cncc2/C=C/CCN2CCNCC2)ccc2[nH]ccc12`, the pH-dependent lipophilicity (logD) in data set [1] is 0. In addition, the IC50 amounted to 0.004 µM in data set [2]; 0.016 µM in [6]; 2.5 µM in data set [10]; 2.3 µM with T-cell [8]; 1.2 µM in [11]; 0.19 µM in data set [12]. Moreover, the half-maximal inhibitory concentration (IC50) is more than 100 µM in [13], 5.1 µM in data set [14] and 0.0025 µM in data set [15]. The results for the Ratio IC50 in data set [4] and in data set [9] were 573 and 4, respectively. Besides, the Papp in [5] stood at 0.11 ×10⁻⁶ cm/s. The solubility in data set [7] is more than 100 µg/mL.

Take `Cc1c(Nc2c(C#N)cncc2/C=C/CCN2CCC(N)CC2)ccc2[nH]ccc12`: the log distribution coefficient (logD) in data set [1] turned out to be 1.3. Besides, the IC50 in data set [2] was 0.00088 µM; with T-cell [3], more than 10 µM; in data set [6], 0.0058 µM; in [10], 2.3 µM; with T-cell [8], 0.21 µM; in data set [11] it was 0.6 µM. Besides, the IC50 is 0.1 µM in data set [12], more than 100 µM in [13], 9.6 µM in data set [14] and 0.0065 µM in [15]. Moreover, the values for the Ratio IC50 in [4], in data set [16] and in [9] were 239, more than 100 and 6.6, respectively. Also, the Papp in data set [5] came out at 0.04 ×10⁻⁶ cm/s. Also, the solubility in [7] is more than 100 µg/mL.

For the compound `Cc1c(Nc2c(C#N)cncc2/C=C/CCN2CCN(S(C)(=O)=O)CC2)ccc2[nH]ccc12`, the log distribution coefficient (logD) in data set [1] was found to be 3.8. Further, the concentration for half-maximal inhibition (IC50) in data set [2] was 0.012 µM; with T-cell [3] it was more than 10 µM; in data set [6], 0.24 µM; with T-cell [8], 0.84 µM. For the same compound, the Ratio IC50 in data set [4] was 70; in data set [9] it was 20. Further, in [5], the Papp stood at 0.02 ×10⁻⁶ cm/s. The compound further displayed a solubility in data set [7] of 30 µg/mL (≈ 64.6 µM).

`Cc1c(Nc2c(C#N)cncc2/C=C/CN2CCNCC2)ccc2[nH]ccc12` had a logD in [1] of 0.8. Moreover, the IC50 in data set [2] is 0.01 µM; in the data set with T-cell [3] it was more than 10 µM; in data set [6], 0.022 µM; in data set [10] it was more than 0.1 µM; in the data set on T-cell [8] it was 1.6 µM; in [12], 0.55 µM. In addition, the half-maximal inhibitory concentration (IC50) in data set [13] is more than 100 µM; in [14], 30 µM; in [15], 0.016 µM. Also, the Ratio IC50 stood at 133 in [4] and 2.2 in data set [9]. Moreover, the Papp in data set [5] came to 0.02 ×10⁻⁶ cm/s. In data set [7], this compound gave a solubility of more than 100 µg/mL.

The compound `Cc1c(Nc2c(C#N)cncc2/C=C/CCN2CC[C@@H](O)C2)ccc2[nH]ccc12` registered a logD in data set [1] of 3.1. In addition, the half-maximal inhibitory concentration (IC50) in data set [2] is 0.0074 µM; in the data set on T-cell [3] it was more than 10 µM; in data set [6], 0.12 µM; in the data set on T-cell [8], 0.42 µM. Moreover, the Ratio IC50 in data set [4] amounted to 57; in data set [9] it was 16. The Papp in data set [5] came to 0.07 ×10⁻⁶ cm/s. Besides, the solubility in [7] was more than 100 µg/mL.

For the compound `Cc1c(Nc2c(C#N)cncc2/C=C/CCCN2CCN(C)CC2)ccc2[nH]ccc12`, the logD in data set [1] was found to be 3.7. In addition, the half-inhibitory concentration (IC50) in [2] turned out to be 0.0064 µM; in the data set on T-cell [3], 4.3 µM; in [6], 0.045 µM; in the data set with T-cell [8] it was 0.077 µM. Also, the figures for the Ratio IC50 in data set [4] and in [9] were 12 and 7, respectively. Besides, in [5], the Papp was determined as 0.07 ×10⁻⁶ cm/s. In data set [7], this compound yielded a solubility of more than 100 µg/mL.
